Data on one compound can be found in ChEMBL document CHEMBL1157487, “Discovery of potent CCR4 antagonists: Synthesis and structure-activity relationship study of 2,4-diaminoquinazolines” (Bioorg Med Chem, 2008).

pIC50: −log10 of the molar value.

For orientation: pIC50 means the negative decadic logarithm of the IC50, by convention in mol/L. Broadly, the inhibition is how much of the control response was suppressed. Read a low inhibition as little suppression.

Data set [1] addresses T1, C-C chemokine receptor type 4 (Homo sapiens, UniProt P51679).
T1 sequence (P51679 whole entry): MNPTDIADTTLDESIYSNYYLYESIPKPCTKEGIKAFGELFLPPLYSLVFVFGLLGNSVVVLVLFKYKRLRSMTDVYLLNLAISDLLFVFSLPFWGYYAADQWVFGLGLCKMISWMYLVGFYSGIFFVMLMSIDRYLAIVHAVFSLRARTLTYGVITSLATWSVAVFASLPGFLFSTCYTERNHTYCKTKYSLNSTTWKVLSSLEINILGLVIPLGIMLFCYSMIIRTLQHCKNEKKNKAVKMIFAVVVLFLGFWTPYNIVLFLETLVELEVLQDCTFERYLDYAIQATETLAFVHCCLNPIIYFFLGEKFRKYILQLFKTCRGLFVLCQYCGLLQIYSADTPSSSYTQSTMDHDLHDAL
The experiment in a line: Antagonist activity at human CCR4 receptor expressed in mouse B300-19 cells by [35S]GTPgammaS binding assay. The class given is functional, cell-based. An outline of the steps: (§1)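 Membranes from human CCR4-expressing B300-19 cells (1 µg protein/well) with 150 pM [35S]GTPγS, 2 µM GDP, 3 nM MDC (CCL22), WGA SPA beads, test compound in 20 mM Hepes-NaOH pH 7.05, 100 mM NaCl, 5 mM MgCl2, 0.2% BSA; 1.5 h, 25 °C. Percent inhibition against no-compound and no-CCL22 controls. Duplicate, four concentrations, usually two determinations averaged. IC50 by non-linear fitting.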
In general terms: GTPγS is a poorly hydrolysed GTP analogue; its binding reports G protein activation.

The target in data set [2] is T1, C-C chemokine receptor type 4. Kind of data set: Displacement of [125I]CCl22 from human CCR4 receptor expressed in mouse B300-19 cells by SPA. It is filed as cell-based. An outline of the steps:
(§2)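 SPA on whole human CCR4-expressing B300-19 cells (2×10^5/well) with 25 pM [125I]CCL22 and WGA SPA beads, test compound, in 50 mM Hepes pH 7.4, 5 mM MgCl2, 1 mM CaCl2, 0.1% BSA; 2 h, 25 °C. Nonspecific binding defined with 10 nM unlabeled CCL22. Duplicate, four concentrations, usually two determinations averaged. IC50 by non-linear curve fitting.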
In general terms: Loss of bound radioactivity is the signal in a displacement assay; it reports binding, not function.

For data set [3], the target named is T2, C-C chemokine receptor type 4 (Homo sapiens) (UniProt P51679).
T2 sequence (whole entry): T1 sequence (P51679 whole entry)
The experiment in a line: Antagonist activity at human CCR4 receptor expressed in mouse B300-19 cells at 1 uM by [35S]GTPgammaS binding assay. The class given is functional, cell-based. Put shortly: as §1

Data set [4] has as its target T2, C-C chemokine receptor type 4 (Homo sapiens). Kind of data set: Displacement of [125I]CCl22 from human CCR4 receptor expressed in mouse B300-19 cells at 1 uM by SPA. It is filed as cell-based. An outline of the steps: as §2
Data set [5] has the same target. Kind of data set: Antagonist activity at human CCR4 receptor expressed in mouse B300-19 cells assessed as CCL22-induced chemotaxis by bioluminescent assay. The class given is functional, cell-based. Put shortly:
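Stably transfected B300-19 cells (human CCR4 cDNA, G418 selection) at 5×10^6 cells/mL in RPMI 1640 with 0.1% BSA, pretreated with test compound; placed over 3 nM human CCL22 in 5-µm-pore polycarbonate filter chambers, 3 h, 37 °C, 5% CO2. Migrated cells quantified by ATP bioluminescence. Controls without compound or without CCL22. Triplicate, four concentrations. IC50 by non-linear curve fitting.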

The target of data set [6] is T3, C-C chemokine receptor type 4 (Mus musculus) (UniProt P51680).
T3 sequence (whole entry): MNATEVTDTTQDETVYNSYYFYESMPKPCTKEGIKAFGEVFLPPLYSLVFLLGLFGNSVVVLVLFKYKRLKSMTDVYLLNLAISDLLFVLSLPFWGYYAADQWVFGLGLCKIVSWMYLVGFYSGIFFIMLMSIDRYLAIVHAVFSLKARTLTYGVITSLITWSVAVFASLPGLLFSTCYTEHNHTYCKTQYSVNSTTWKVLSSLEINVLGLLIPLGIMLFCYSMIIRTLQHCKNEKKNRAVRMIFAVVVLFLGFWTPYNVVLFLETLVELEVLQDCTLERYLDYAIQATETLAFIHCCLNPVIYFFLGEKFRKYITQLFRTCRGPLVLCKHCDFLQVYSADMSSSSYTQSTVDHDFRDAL
Kind of data set: Antagonist activity at mouse CCR4 receptor expressed in mouse B300-19 cells assessed as CCL22-induced chemotaxis by bioluminescent assay. It is filed as functional, cell-based. An outline of the steps:
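Chemotaxis of B300-19 stable transformants carrying mouse CCR4 cDNA, suspended at 5×10^6 cells/mL in RPMI 1640 plus 0.1% BSA with test compound; 1 nM mouse CCL22 in lower wells, 5-µm pore filters, 3 h at 37 °C, 5% CO2. Migrated cells counted by ATP bioluminescence. Triplicate at four concentrations. IC50 from non-linear curve fit.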

The nature of data set [7]: Cytotoxicity against CCR4 expressing mouse B300-19 cells at 3 uM after 12 hrs by alamar blue assay. It is filed as cell-based. The settings on record: b300-19, 12 h. Put shortly:
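CCR4-expressing B300-19 cells (5×10^4/well) in RPMI 1640 with 10% FBS, 2-mercaptoethanol and antibiotics, 37 °C, 5% CO2, exposed to 0.3–10 µM compound for 12 h, then Alamar Blue for 4 h; fluorescence read at excitation 570 and emission 600 nm. Viability relative to untreated wells; minimum cytotoxic dose is the concentration lowering viability below 70%.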
A general note: The colour change of resazurin is a common sign of viable cells or microbes.

As to `COc1cc2nc(N3CCC(N4CCCC4)CC3)nc(NC3CCCCCC3)c2cc1OC`, the pIC50 is 7.72 in data set [1] and 7.15 in data set [2]. The inhibition in data set [3] stood at 93%; in data set [4], 100%. The Activity in data set [5] was 0.2 µM; in data set [6], 0.13 µM; in data set [7] it was “Toxic”.
